MC4R antag cAMP – blocks human MC4R cAMP signaling. inhibition, % at 6.5 µM. actives 0.48% (n = 360,000). MC4R-expressing cells, MTII-stimulated cAMP, LANCE TR-FRET;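 active = inhibition above its plate's cutoff, the mean of tested wells on that plate plus 3 SD, cut at about 29% in these data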;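 also: 0% = Melanotan II alone and 100% = Melanotan II plus saturating MCL0020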
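System: U2OS cells stably expressing human melanocortin 4 receptor (MC4R). Reagent: Melanotan II challenge after compound preincubation. Doses: 6.5 µM. Times: 30-min compound, 1-h challenge, 1-h detection, room temperature. Measured by: TR-FRET with Eu-cAMP and labeled anti-cAMP, 671 nm. Replicates: singlicate.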
MC4R ag barr – agonists of human melanocortin 4 receptor (MC4R) beta-arrestin; P32245; U2OS MC4R beta-arrestin complementation, luminescence; percent of melanotan II response, DMSO zero; activation, % at 8.9 µM; actives 0.98% (n = 360,000); AID 540308;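 active = activation above a per-plate cutoff, the mean activation of sample wells on that plate plus 3 SD, cut at about 8% in these data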
NTR1 agonist – activates human neurotensin receptor 1 | actives 0.17% (n = 330,000) | AID 493036 | activation, % at 20 µM | NTR1-U2OS beta-arrestin-GFP spot imaging, agonist mode;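 active = activation at or above 40% of the spot to cytoplasm intensity ratio, with at least 20 cells analyzed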;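 also: 0% = DMSO without peptide and 100% = 100 nM NTR1 peptide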
AI-2 QS modul – Vibrio harveyi AI-2 quorum sensing modulation; actives 0.4% (n = 300,000); activity change, % at 7.5 µM; Vibrio harveyi JMH597 AI-2 luminescence/OD600 ratio, 9 h; hits give low values; strain lacks LuxN and CqsS sensors; 0 = neutral-control median; in the data active = activity change below about -75%, passing the limit was not always enough;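 also: luminescence divided by OD600 gain over 9 h not by final OD600 alone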
MC4R barr ag – human MC4R beta-arrestin agonism confirmation | actives 31% (n = 2,400) | U2OS MC4R beta-arrestin recruitment, luminescence; scaled DMSO 0%, Melanotan II 100% | shares compounds with MC4R ag barr | activation, % at 8.9 µM;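 active = mean activation across replicates above the hit cutoff set in the earlier primary screen, cut at about 8% in these data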
MOR DOR agonist – activates mu-delta opioid heterodimer, MC4R agonist counter-screen; shares compounds with MC4R ag barr; U2OS PathHunter beta-arrestin, beta-gal luminescence; percent of deltorphin B response, DMSO zero; activation, % at 9.2 µM; actives 5.8% (n = 2,400); AID 602194;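 active = mean activation across replicates exceeds the hit threshold derived in the earlier primary screen, cut at about 18% in these data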;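 also: 100% = deltorphin B at 0.9 µM final and 0% = DMSO alone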
Target sequence (P35372 whole entry, looked up): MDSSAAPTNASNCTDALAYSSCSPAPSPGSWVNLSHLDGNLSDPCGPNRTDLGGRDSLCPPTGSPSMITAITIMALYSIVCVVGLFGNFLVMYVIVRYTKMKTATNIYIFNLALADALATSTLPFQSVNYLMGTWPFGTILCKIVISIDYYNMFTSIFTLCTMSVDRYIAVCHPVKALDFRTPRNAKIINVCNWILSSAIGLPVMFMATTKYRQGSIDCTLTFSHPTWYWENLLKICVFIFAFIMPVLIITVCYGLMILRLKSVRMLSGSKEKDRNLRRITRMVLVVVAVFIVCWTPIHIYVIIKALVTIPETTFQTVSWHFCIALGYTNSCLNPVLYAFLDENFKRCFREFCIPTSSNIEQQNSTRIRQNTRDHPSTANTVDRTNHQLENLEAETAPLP
Target sequence (P41143 whole entry, looked up): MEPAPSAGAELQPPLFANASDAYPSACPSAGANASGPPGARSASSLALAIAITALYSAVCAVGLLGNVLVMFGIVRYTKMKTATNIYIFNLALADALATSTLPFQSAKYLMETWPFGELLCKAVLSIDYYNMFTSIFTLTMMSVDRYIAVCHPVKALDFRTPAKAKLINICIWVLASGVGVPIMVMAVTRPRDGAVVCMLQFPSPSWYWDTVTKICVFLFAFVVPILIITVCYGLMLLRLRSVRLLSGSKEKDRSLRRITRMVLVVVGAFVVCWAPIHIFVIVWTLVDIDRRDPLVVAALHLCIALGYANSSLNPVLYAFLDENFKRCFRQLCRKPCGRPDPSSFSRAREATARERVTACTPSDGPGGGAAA
An asterisk follows results filed as active; ! = a repeat was not active. Sampled rows, rich in hits. Any-hit rate of the full collection: about 1.8%.

`c1ccc(CSc2ccc(-c3ccc4c(c3)OCO4)nn2)cc1` gave MC4R antag cAMP -3, MC4R ag barr 29*, NTR1 agonist 8, AI-2 QS modul 16, MC4R barr ag 3 and MOR DOR agonist 4.
Cc1nc(NC(=O)c2cccc(-c3cc4ccccc4oc3=O)c2)ccc1Br was read as MC4R antag cAMP -5, MC4R ag barr 24*, NTR1 agonist 25, AI-2 QS modul 14, MC4R barr ag 17* and MOR DOR agonist 12.
`CCC(C)(C)C1CCC2(CC1)NC(=O)N(CC(=O)N(C)Cc1ccc(OC(F)F)cc1)C2=O` (stereo not given) gave MC4R antag cAMP -4, MC4R ag barr 17*, NTR1 agonist 4, AI-2 QS modul 13, MC4R barr ag 2 and MOR DOR agonist 7.
For O=C(COC(=O)c1ccccc1O)Nc1cc(S(=O)(=O)N2CCCCCC2)ccc1Cl the results were MC4R antag cAMP 3, MC4R ag barr 1 and NTR1 agonist 5.
For O=C(NNC(=S)NC(=O)c1cccc([N+](=O)[O-])c1)c1ccc(O)cc1 the results were MC4R antag cAMP 6, MC4R ag barr 2, NTR1 agonist 3 and AI-2 QS modul 39.
CCN(CC)C(=O)Cn1cc(S(=O)(=O)CC(=O)Nc2ccccc2F)c2ccccc21 was read as MC4R antag cAMP -6, MC4R ag barr -3, NTR1 agonist 1 and AI-2 QS modul 1.
For COc1ccc(C(=O)Nc2ccc(N3CCCCC3)cc2)cc1Br the results were MC4R antag cAMP -2, MC4R ag barr 13*, NTR1 agonist 3, AI-2 QS modul 32, MC4R barr ag 2 and MOR DOR agonist 8.
Screening CCOc1ccc(C(=O)Nc2ccc(NC(=O)c3ccccc3)c(C)c2)cc1[N+](=O)[O-] returned MC4R antag cAMP 5, MC4R ag barr 12*, NTR1 agonist 0, AI-2 QS modul 26, MC4R barr ag -3 and MOR DOR agonist 5.
O=C(CSCc1ccc(Cl)cc1)Nc1ccc(-c2nnc(-c3ccccc3)o2)cc1 was read as MC4R antag cAMP -2, MC4R ag barr 9.9*, NTR1 agonist 1, AI-2 QS modul 24, MC4R barr ag 2 and MOR DOR agonist 2.
For O=C(Cn1nc(-c2ccccc2)ccc1=O)Nc1ccc(NC(=O)c2ccccn2)cc1 the results were MC4R antag cAMP 9, MC4R ag barr 14*, NTR1 agonist -1, AI-2 QS modul 11, MC4R barr ag 22* and MOR DOR agonist 22*.
CC1=Nn2c(nnc2-c2cc(-c3ccccc3)n[nH]2)SC1 was read as MC4R antag cAMP 13, MC4R ag barr 1, NTR1 agonist 1 and AI-2 QS modul 5.
Screening CCn1c2ccccc2c2cc(NC(=O)CSc3nnc(-c4ccc(OC)cc4)n3N)ccc21 returned MC4R antag cAMP -1, MC4R ag barr 21*, NTR1 agonist 11, AI-2 QS modul -1, MC4R barr ag 12* and MOR DOR agonist 20*.
Screening Fc1ccc(CSc2ccc(-c3ccco3)nn2)cc1 returned MC4R antag cAMP -1, MC4R ag barr 0, NTR1 agonist 0 and AI-2 QS modul -34.
Screening COC(=O)c1ccccc1NC(=O)CCn1c(=O)oc2ccccc21 returned MC4R antag cAMP -3, MC4R ag barr -1, NTR1 agonist -1 and AI-2 QS modul 16.
For CCOc1ccc2nc(NC(=O)CSc3nc4cccnc4n3C)sc2c1 the results were MC4R antag cAMP 3, MC4R ag barr 16*, NTR1 agonist 2, AI-2 QS modul 20, MC4R barr ag 8.9* and MOR DOR agonist 7.
For NC(=O)c1c(NC(=O)c2ccccc2)sc2c1CCN(Cc1ccccc1)C2 the results were MC4R antag cAMP 11, MC4R ag barr 12*, NTR1 agonist 3, AI-2 QS modul 6, MC4R barr ag 2 and MOR DOR agonist 7.
Screening Cc1cccc(NS(=O)(=O)c2cccc(C(=O)N3CCCC(C(F)(F)F)C3)c2)c1 (stereo not given) returned MC4R antag cAMP 5, MC4R ag barr -2, NTR1 agonist 1 and AI-2 QS modul 19.
Cc1ccc(C(=O)N/N=C\c2cc3c(cc2Br)OCO3)s1 was read as MC4R antag cAMP 2, MC4R ag barr 12*, NTR1 agonist 14, AI-2 QS modul 25, MC4R barr ag 10* and MOR DOR agonist 8.
Screening Cc1cccc(NC(=O)c2nc[nH]c2C(=O)NCCCNC(=O)c2[nH]cnc2C(=O)Nc2cccc(C)c2)c1 returned MC4R antag cAMP 3, MC4R ag barr -1 and NTR1 agonist 15.
For O=C(Nc1cccc(-c2nc3cccnc3s2)c1)C1c2ccccc2Oc2ccccc21 the results were MC4R antag cAMP 2, MC4R ag barr 10*, NTR1 agonist -1, AI-2 QS modul 16, MC4R barr ag 3 and MOR DOR agonist 8.
COc1ccc(-c2cc(NC(C)=O)c3ncc(-c4ccccc4)n3c2)c(OC)c1 was read as MC4R antag cAMP 9, MC4R ag barr 32*, MC4R barr ag 37* and MOR DOR agonist 2.
`CC(C)NC(=O)Nc1cccc2c1O[C@H](CN(C)S(C)(=O)=O)[C@@H](C)CN([C@H](C)CO)C2=O` gave MC4R antag cAMP 4, MC4R ag barr -1 and NTR1 agonist -2.
`Oc1c(C(c2ccccn2)N2CCCCC2)cc(Cl)c2cccnc12` (stereo not given) gave MC4R antag cAMP 25, MC4R ag barr -3, NTR1 agonist 7 and AI-2 QS modul inconclusive.
O=S(=O)(NC1=NCCCCC1)c1ccc(F)cc1F was read as MC4R antag cAMP 3, MC4R ag barr -3 and NTR1 agonist 1.
Screening OC[C@@H]1CN(Cc2cccnc2)C[C@H](n2cnc3c(N4CCCC4)ncnc32)O1 returned MC4R antag cAMP 3 and MC4R ag barr 0.
For COc1ccc(S(=O)(=O)N2CCOCC2)cc1NC(=O)c1ccccc1-c1ccc(C(F)(F)F)cc1 the results were MC4R antag cAMP 18, MC4R ag barr 10*, NTR1 agonist 2, AI-2 QS modul 17, MC4R barr ag 0 and MOR DOR agonist 2.
`O=C(O)CCS(=O)(=O)c1nc(-c2cccs2)cc(C(F)(F)F)n1` gave MC4R antag cAMP 5, MC4R ag barr -1, NTR1 agonist 4 and AI-2 QS modul 26.
Screening Cc1cc(NC(=O)CN2C(=O)S/C(=C\c3ccccc3)C2=O)no1 returned MC4R antag cAMP -3, MC4R ag barr 26*, NTR1 agonist 2, AI-2 QS modul 10, MC4R barr ag 4 and MOR DOR agonist 9.

Screening results from PubChem.
